# The list is not random: actives were taken first. Their share in the collection is about 2.8%.
# NPY-Y1 PAM-ag: potentiates or activates human NPY-Y1 receptor; P25929; NPY-Y1 expressing cells, potentiator/agonist activation; activation, % at 3.6 µM; 0.37% of 220,000 active; AID 1304; in the data active = activation above about 33%, passing the limit was not always enough;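 note: cells stimulated with NPY at EC10 then isoproterenol at EC100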
# Target sequence (P25929 whole entry, looked up): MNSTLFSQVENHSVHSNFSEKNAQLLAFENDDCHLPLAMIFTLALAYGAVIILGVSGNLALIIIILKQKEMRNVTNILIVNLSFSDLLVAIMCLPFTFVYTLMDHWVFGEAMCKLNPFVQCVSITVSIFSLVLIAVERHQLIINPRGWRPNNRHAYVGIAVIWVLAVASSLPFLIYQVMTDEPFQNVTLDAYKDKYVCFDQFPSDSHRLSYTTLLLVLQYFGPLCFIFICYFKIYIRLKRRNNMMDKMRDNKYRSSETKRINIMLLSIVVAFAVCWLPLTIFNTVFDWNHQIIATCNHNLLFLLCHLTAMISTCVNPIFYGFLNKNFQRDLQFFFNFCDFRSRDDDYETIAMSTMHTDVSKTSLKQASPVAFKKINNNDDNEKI
# NPY2 pot ag: human NPY-Y2 potentiation or agonism, primary screen | P49146 | cells expressing NPY-Y2, potentiator/agonist read-out | activation, % at 3.6 µM | 0.45% of 220,000 active; in the data active = activation above about 27%;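 note: cells stimulated with NPY near EC25 plus isoproterenol at EC100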
# PGE2 EP2 inh: inhibitors of human EP2 prostaglandin E2 receptor. C6 glioma cells expressing human EP2, cAMP TR-FRET; cells stimulated with saturating PGE2. inhibition, % at 25 µM. 0.52% of 260,000 active;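 active = percent inhibition above 40 after rounding to a whole number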;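 note: rat C6 glioma host cells with rolipram phosphodiesterase inhibitor present; the protocol text gives 20 µM as final concentration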
# EP2 modulator: EP2 receptor (human) modulation | P43116 | EP2-expressing cells, cAMP HTRF FRET, PGE2 co-stimulation | induction, % at 25 µM | 0.83% of 260,000 active;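 active = compounds whose cAMP rise, as percent of the full-agonist control response, exceeds 60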;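 note: rat C6 glioma line stably carrying human EP2 under a CMV promoter; the protocol text gives 20 µM as final concentration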
# NPY-Y2 antag: antagonists of human neuropeptide Y receptor Y2; P49146; NPY-Y2 expressing cells, antagonist mode; inhibition, % at 2.7 µM; 0.99% of 140,000 active; AID 793
# NPY-Y1 antag: NPY-Y1 (human) receptor antagonism | P25929 | HEK293-CNG Y1 cells, membrane potential fluorescence; NPY at EC95, then isoproterenol | inhibition, % at 3.6 µM | 1% of 200,000 active;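 active = inhibition above the campaign mean inhibition of all tested compounds plus 3 SD, cut at about 20% in these data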
#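 Test system: HEK293 cells co-expressing NPY Y1 receptor and cyclic-nucleotide gated channel; Also added: NPY (25 nM), isoproterenol (1 µM), Ro 20-1724 (25 µM); Compound dosing: one concentration, 3.6 µM, in 0.4% DMSO; Timing: dye 3 h, compound 60 min room temperature, stimulation 45 min; Technique: Membrane-potential fluorescent dye readout.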
# NPY-Y1 ant conf: human NPY-Y1 antagonism, confirmation; shares compounds with NPY-Y1 antag; HEK293-CNG NPY-Y1, membrane potential fluorescence, cAMP; NPY challenge against isoproterenol-raised cAMP; inhibition, % at 3.6 µM; 21% of 1,200 active; in the data active = inhibition above about 20%
# NPY2 antag ctr: human NPY-Y2 antagonism in NPY-Y1 counter-screen | 28% of 1,200 active | inhibition, % at 3.6 µM | HEK293 NPY-Y2 CNG membrane potential fluorescence; cells given NPY, then isoproterenol | shares compounds with NPY-Y1 antag
# Numbers stand for hits; n = inactive; x = no result shown; ! = not active in a repeat. Cut-off read from the data, not from the text of the source, unless noted: active = inhibition above about 17%; inactive = the rest.
SMILES,NPY-Y1 PAM-ag,NPY2 pot ag,PGE2 EP2 inh,EP2 modulator,NPY-Y2 antag,NPY-Y1 antag,NPY-Y1 ant conf,NPY2 antag ctr
O=C1CCCC2=C1C(c1ccncc1)c1c(nc(SCc3ccccc3Cl)[nH]c1=O)N2 (centres undefined),n,n,n,n,n,n,x,x
Cc1cc(NC(=O)c2ccc(Cl)cc2)c(C)cc1O,n,n,n,n,x,n,x,x
Cc1ccc2nc3c(c(C(=O)O)c2c1)CCC3,n,n,n,n,n,22.1,n,n
O=C(CN(c1ccc(Br)cc1)S(=O)(=O)c1ccc(Cl)c([N+](=O)[O-])c1)NCCc1ccccc1,n,n,n,n,x,n,x,x
COc1cc(NC2c3ccccc3C(=O)N2Cc2ccc3c(c2)OCO3)cc(OC)c1OC (centres undefined),n,n,n,n,n,23,n,n
COCCCNc1nc2c(c(=O)[nH]c(=O)n2C)n1Cc1ccccc1Cl,x,x,n,n,x,x,x,x
CCn1c(SCC(=O)Nc2ccccc2F)nnc1C(C)C,x,x,n,n,x,x,x,x
c1ccc(COc2ccccc2CNC2CCCC2)cc1,n,n,n,n,x,32,n,n
O=C(COc1ccc(Br)cc1CNC1CCCCC1)NCCc1ccccc1,n,n,n,n,x,27,n,n
O=C1c2ccccc2C(=O)N1CCCCN(C(=O)c1cc([N+](=O)[O-])cc([N+](=O)[O-])c1)c1ccc(Cl)cc1,n,n,n,n,n,n,x,x
Cc1ccsc1-c1nc(CSCC(=O)NCc2ccc3c(c2)OCO3)c(C)o1,n,n,x,n,n,21,n,n
Cc1ccc(-c2csc3nc4c5ccccc5c(NCCCN(C)C)nn4c(=O)c23)cc1,n,n,n,n,x,24.2,24.0,26.2
CN(C)S(=O)(=O)c1cccc(NC(=O)c2ccncc2)c1,n,n,n,n,n,n,x,x
COc1ccc(OCCn2c(NC(=O)c3ccccc3OC)nc3ccccc32)cc1,x,x,n,n,x,x,x,x
COc1ccc(-c2cc3ccccc3[nH]2)cc1,n,n,n,n,x,x,x,x
CCCC(c1nnnn1C(C)(C)C)N1CCN(Cc2ccccc2OC)CC1 (centres undefined),n,n,n,n,x,22,n,n
COc1ccc(OC)c(CN(Cc2coc3ccccc3c2=O)CC2CCCO2)c1 (centres undefined),x,x,n,n,x,x,x,x
Cn1cnc([N+](=O)[O-])c1N,x,x,n,n,x,x,x,x
Cc1ccc(CNc2ccc(Cl)cc2[N+](=O)[O-])cc1,n,n,x,n,n,24,n,n
Clc1ccc(-c2nn3c(C4COc5ccccc5O4)nnc3s2)cc1 (centres undefined),n,n,n,n,n,25,n,n
COc1ccccc1-n1c(-c2ccccc2)c[n+]2c1CCc1ccccc1-2,n,n,n,n,x,33,21!,n
Cc1cccnc1NCC(O)COc1ccccc1 (centres undefined),n,n,n,n,n,n,x,x
c1ccc2c(NC3CCCC3)nnc(NC3CCCC3)c2c1,n,n,n,n,n,23,n,35
CCN(C(=O)c1ccc(C(C)(C)C)cc1)c1nnc(Cn2nnc3ccccc32)s1,n,n,n,n,n,31,41,n
NC(=O)COC(=O)CSc1ccc2ccccc2c1,n,n,n,n,x,22,n,n
SMILES,NPY-Y1 PAM-ag,NPY2 pot ag,PGE2 EP2 inh,EP2 modulator,NPY-Y2 antag,NPY-Y1 antag,NPY-Y1 ant conf,NPY2 antag ctr
Cc1ccc(C(=O)NCCNc2nc3cc(C)c(C)cc3cc2C)cc1,n,n,n,n,x,33,41,65
Cc1c(CN(Cc2ccc3c(c2)OCO3)CC(C)O)cnn1Cc1ccccc1 (centres undefined),x,x,n,n,x,x,x,x
C=CCNCC(=O)N1N=C(c2ccc3ccccc3c2)CC1c1ccc(OC)cc1 (centres undefined),n,n,n,n,x,31.6,32.3,49.7
Cc1cc2cc(C)c(NCCNC(=O)c3ccccc3)nc2cc1C,n,n,n,n,x,46,32,37
COc1ccc(C2CC(c3ccc4ccccc4c3)=NN2C(=O)CNC2CCCCC2)cc1 (centres undefined),n,n,n,n,x,30.1,36.7,33.5
Cc1ccc(C)c(NC(=O)COC(=O)c2ccccn2)c1,x,x,n,n,x,x,x,x
CC(C)(C)CC(C)(C)NCC(O)COc1c(F)cc(Br)cc1F (centres undefined),n,n,n,n,n,n,x,x
Cc1ccnc(-n2cccc2CN(CCCn2ccnc2)Cc2ccc(C)o2)c1,x,x,n,n,x,x,x,x
COc1ccc(S(=O)(=O)N(Cc2cc3cc4c(cc3n3nnnc23)OCO4)C2CCCCC2)cc1,x,x,n,n,x,x,x,x
Clc1ccc(-n2nnnc2-c2cnc(-c3ccncc3)nc2-c2cccs2)cc1,n,n,n,n,n,34,n,18
CC1Cc2ccccc2N1C(=O)CSc1nnc(Cc2ccccc2)n1C (centres undefined),x,x,n,n,x,x,x,x
COc1cc(-c2noc(-c3ccccc3C(=O)NCc3ccco3)n2)cc(OC)c1OC,n,n,n,n,n,25,n,n
N=c1n(CCN2CCOCC2)c2ccccc2n1Cc1ccccc1Br,n,n,n,n,n,21,n,n
CN(c1ccc(OCc2nnc(-c3ccccc3)o2)cc1)S(=O)(=O)c1ccccc1,n,n,n,n,n,27.8,n,n
COCCOC(=O)c1c(C)oc2ccc(OCC#N)cc12,x,x,n,n,x,x,x,x
Cc1nc(SCC(=O)NCc2ccc3c(c2)OCO3)c(C#N)c2c1CCCC2,n,n,n,n,n,21,n,n
Clc1ccc(CSCc2ccc(Cl)cc2Cl)c(Cl)c1,x,x,n,n,x,x,x,x
COc1cccc(C(=O)N2CCC(Cn3nc(-c4ccccc4)ccc3=O)CC2)c1,x,x,x,n,x,x,x,x
COCCNC(=S)N1CCC(NC(=O)c2cccc(OC)c2)CC1,x,x,n,n,x,x,x,x
COc1ccc(-c2nc3ccccn3c2CN2CCN(c3ccccc3F)CC2)cc1,n,n,n,n,x,30.0,26.6,20.7
O=C(COc1ccc(Cl)cc1Cl)Nc1cccc(NC(=O)c2cccs2)c1,x,x,n,n,x,x,x,x
Cc1ccccc1OCCCn1c(=O)sc2ccccc21,n,n,n,n,n,26.8,n,n
COc1ccc(OC)c(/C=C/C(=O)NNC(=O)c2cccnc2)c1,x,x,n,n,x,x,x,x
CCn1c(COc2cccc3ccccc23)nnc1SCC(=O)Nc1ccccc1Br,x,x,n,n,x,x,x,x
Cc1ccc(NC(=S)N(Cc2ccco2)Cc2cc3cc(C)cc(C)c3[nH]c2=O)c(C)c1,x,x,n,n,x,x,x,x
Cc1nc(NCc2ccccn2)c2c3c(sc2n1)CCCC3,n,n,n,n,x,45.8,n,n

# Compound activity (PubChem)
